This note sets out measurements from ChEMBL document CHEMBL2086222, “Bioassay-guided isolation of prenylated xanthones and polycyclic acylphloroglucinols from the leaves of Garcinia nujiangensis” (J Nat Prod, 2012).

In data set [1] the test system is A-375. Briefly: Cytotoxicity against human A375 cells assessed as reduction in cell viability after 72 hrs by MTT assay. Format: functional, cell-based. Conditions: A-375, 72 h. A digest of the protocol:
(§1)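 Cells in RPMI 1640, DMEM or DMEM/F12 with 10% FBS, 37 °C, 5% CO2. Plated at 5 × 10^3 cells/well and attached overnight. Exposed 72 h to 5, 10, 20 or 40 μM from DMSO stocks diluted in medium. MTT (5 mg/mL stock in PBS) added for 4 h at 37 °C, formazan dissolved in DMSO, A490 read. Untreated cells taken as 100%.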
(Tetrazolium dyes change colour on reduction, which living cells bring about.)

Data set [2] relates to BXPC-3. As to the kind of experiment: Cytotoxicity against human BxPC3 cells assessed as reduction in cell viability after 72 hrs by MTT assay. The note with it: BXPC-3, 72 h. Format: functional, cell-based. A digest of the protocol: as §1
Data set [3] deals with AGS. Briefly: Cytotoxicity against human AGS cells assessed as reduction in cell viability after 72 hrs by MTT assay. In kind it is functional, cell-based. A digest of the protocol: as §1
Data set [4] deals with PANC-1. As to the kind of experiment: Cytotoxicity against human PANC1 cells assessed as reduction in cell viability after 72 hrs by MTT assay. In kind it is functional, cell-based. The note with it: PANC-1, 72 h. A digest of the protocol:
as §1

Data set [5] relates to SMMC-7721. Briefly: Cytotoxicity against human SMMC7721 cells assessed as reduction in cell viability after 72 hrs by MTT assay. In kind it is functional, cell-based. The note with it: SMMC-7721, 72 h. A digest of the protocol: as §1
Data set [6] concerns NCI-H2126. As to the kind of experiment: Cytotoxicity against human NCI-H2126 cells assessed as reduction in cell viability after 72 hrs by MTT assay. Format: functional, cell-based. The note with it: NCI-H2126, 72 h. In short, it runs like this:
as §1

The subject of data set [7] is A549. As to the kind of experiment: Cytotoxicity against human A549 cells assessed as reduction in cell viability after 72 hrs by MTT assay. In kind it is functional, cell-based. Conditions: A549, 72 h. In short, it runs like this: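 Human lung line cultured in RPMI 1640, DMEM or DMEM/F12 with 10% FBS at 37 °C, 5% CO2. 5 × 10^3 cells/well plated and left to attach overnight. Compound taken from DMSO stock, diluted in medium, tested at 5, 10, 20 and 40 μM for 72 h. MTT (5 mg/mL stock) added for 4 h at 37 °C. Formazan dissolved in DMSO, absorbance read at 490 nm. Untreated cells set as 100%.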

A short description of data set [8]: Cytotoxicity against human MIHA cells assessed as reduction in cell viability at 5 to 40 uM after 72 hrs by MTT assay. Format: cell-based. A digest of the protocol: as §1
The test system of data set [9] is A549. As to the kind of experiment: Cytotoxicity against human A549 cells assessed as reduction in cell viability at 5 to 40 uM after 72 hrs by MTT assay. In kind it is functional, cell-based. In short, it runs like this:
as §1

The next data set deals with U-87MG ATCC. Briefly: Cytotoxicity against human U87 cells assessed as reduction in cell viability at 5 to 40 uM after 72 hrs by MTT assay. In kind it is functional, cell-based. A digest of the protocol:
as §1

Data set [10] deals with AGS. As to the kind of experiment: Cytotoxicity against human AGS cells assessed as reduction in cell viability at 5 to 40 uM after 72 hrs by MTT assay. Format: functional, cell-based. A digest of the protocol: as §1
Data set [11] concerns SMMC-7721. As to the kind of experiment: Cytotoxicity against human SMMC7721 cells assessed as reduction in cell viability at 5 to 40 uM after 72 hrs by MTT assay. In kind it is functional, cell-based. A digest of the protocol: as §1
For data set [12], the system named is BXPC-3. As to the kind of experiment: Cytotoxicity against human BxPC3 cells assessed as reduction in cell viability at 5 to 40 uM after 72 hrs by MTT assay. In kind it is functional, cell-based. In short, it runs like this: as §1
Data set [13] deals with NCI-H2126. Briefly: Cytotoxicity against human NCI-H2126 cells assessed as reduction in cell viability at 5 to 40 uM after 72 hrs by MTT assay. Format: functional, cell-based. A digest of the protocol: as §1
The test system of a further data set is MDA-MB-231. As to the kind of experiment: Cytotoxicity against human MDA-MB-231 cells assessed as reduction in cell viability at 5 to 40 uM after 72 hrs by MTT assay. Format: functional, cell-based. In short, it runs like this: as §1
The next data set deals with HepG2. As to the kind of experiment: Cytotoxicity against human HepG2 cells assessed as reduction in cell viability at 5 to 40 uM after 72 hrs by MTT assay. Format: functional, cell-based. In short, it runs like this: as §1
For data set [14], the system named is PANC-1. Briefly: Cytotoxicity against human PANC1 cells assessed as reduction in cell viability at 5 to 40 uM after 72 hrs by MTT assay. Format: functional, cell-based. A digest of the protocol: as §1
The subject of data set [15] is A-375. As to the kind of experiment: Cytotoxicity against human A375 cells assessed as reduction in cell viability at 5 to 40 uM after 72 hrs by MTT assay. Format: functional, cell-based. A digest of the protocol: as §1
The subject of the next data set is MCF7. As to the kind of experiment: Cytotoxicity against human MCF7 cells assessed as reduction in cell viability at 5 to 40 uM after 72 hrs by MTT assay. Format: functional, cell-based. In short, it runs like this: as §1

Activity calls are given as the source filed them. The rule behind the calls is not given here.

For `CC(=O)O[C@H]1C(=O)[C@@]2(C)[C@H]([C@H](OC(=O)c3ccccc3)[C@]3(O)C[C@H](OC(=O)[C@H](O)[C@@H](NC(=O)c4ccccc4)c4ccccc4)C(C)=C1C3(C)C)[C@]1(OC(C)=O)CO[C@@H]1C[C@@H]2O` [PACLITAXEL], the IC50 is 9.2 nM in the data set on A-375 [1]; 90 nM in the data set with BXPC-3 [2]; 1600 nM in the data set on AGS [3]; 260 nM in the data set on PANC-1 [4]; 150 nM in the data set on SMMC-7721 [5]; 2500 nM in the data set on NCI-H2126 [6]. Also, the IC50 with A549 [7] turned out to be 720 nM.
With `COc1c(OC)c(O)c2c(=O)c3c(CC=C(C)C)c(CC=C(C)C)c(O)c(O)c3oc2c1CC=C(C)C` [NUJIANGEXANTHONE B], in data set [8], the Activity entry is on record as “Non-toxic”. The outcome with A549 [9], in the data set with U-87MG ATCC, in the data set on AGS [10], in the data set on SMMC-7721 [11], in the data set on BXPC-3 [12] and in the data set on NCI-H2126 [13] was Active. Besides, the result in the data set with MDA-MB-231, in the data set on HepG2, in the data set on PANC-1 [14], in the data set with A-375 [15] and in the data set with MCF7 was Active.
For `COc1c(O)c(O)c2c(=O)c3c(CC=C(C)C)c(CC=C(C)C)c(O)c(O)c3oc2c1CC=C(C)C` [NUJIANGEXANTHONE A], the Activity result in [8] is “Non-toxic”. Moreover, the outcome in the data set on A549 [9], in the data set on U-87MG ATCC, in the data set with AGS [10], with SMMC-7721 [11], in the data set with BXPC-3 [12] and with NCI-H2126 [13] was Active. Besides, the result in the data set with MDA-MB-231, in the data set with HepG2, with PANC-1 [14], in the data set on A-375 [15] and in the data set on MCF7 was Active.

For orientation: IC50 means the concentration that gives 50% inhibition.
